Active and inactive are the calls of the source. The rule behind the calls is not given here.
Experiments:
[1] = Cell cycle arrest in human MCF7 cells assessed as G1 phase accumulation at 1 uM after 24 hrs by propidium iodide staining based flow cytometry (reference value: 54.1 +/- 1.52%); type: functional
[2] = Cell cycle arrest in human A549 cells assessed as subG1 phase accumulation at 1 uM after 24 hrs by propidium iodide staining based flow cytometry relative to DMSO control; type: functional
[3] = Cell cycle arrest in human MCF7 cells assessed as G2/M phase accumulation at 1 uM after 24 hrs by propidium iodide staining based flow cytometry (reference value: 24.2 +/- 1.62%); type: functional
[4] = Cell cycle arrest in human PC3 cells assessed as G2/M phase accumulation at 1 uM after 24 hrs by propidium iodide staining based flow cytometry (reference value: 26.8 +/- 1.69%); type: functional; conditions: PC-3
[5] = Cell cycle arrest in human MCF7 cells assessed as S phase accumulation at 1 uM treated for 24 hrs followed by compound washout measured after 24 hrs by propidium iodide staining based flow cytometry (reference value: 12.2%); type: functional
[6] = Cell cycle arrest in human NCI-H1299 cells assessed as G2/M phase accumulation at 1 uM after 48 hrs by propidium iodide staining based flow cytometry (reference value: 11.8%); type: functional
[7] = Cell cycle arrest in human SH-SY5Y cells assessed as S phase accumulation at 1 uM after 24 hrs by propidium iodide staining based flow cytometry (reference value: 14.3 +/- 1.52%); type: functional
[8] = Cell cycle arrest in human A549 cells assessed as G1 phase accumulation at 1 uM after 24 hrs by propidium iodide staining based flow cytometry (reference value: 65.4 +/- 1.84%); type: functional
[9] = Induction of apoptosis in human NB1 hTERT cells assessed as early apoptotic cells at 5 uM after 72 hrs by Annexin-V FITC/propidium iodide staining based flow cytometry (reference value: 0.6%); type: functional
[10] = Cell cycle arrest in human NB1 hTERT cells assessed as S phase accumulation at 1 uM after 72 hrs by propidium iodide staining based flow cytometry (reference value: 3.6%); type: functional
[11] = Cell cycle arrest in human NB1 hTERT cells assessed as G1 phase accumulation at 1 uM after 48 hrs by propidium iodide staining based flow cytometry (reference value: 62.5%); type: functional
[12] = Cell cycle arrest in human T98G cells assessed as G2/M phase accumulation at 1 uM after 24 hrs by propidium iodide staining based flow cytometry (reference value: 8.8 +/- 0.93%); type: functional
SH-SY5Y = assay: Disruption of beta-tubulin network in human SH-SY5Y cells assessed as apoptotic nuclei at 1 uM after 24 hrs by DAPI staining based immunofluorescence microscopic analysis; type: cell-based
How it was run: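 Cells seeded on glass coverslips (1 x 10^5/well), treated 24 h, fixed in 4% paraformaldehyde 15 min, permeabilized with 0.5% Triton X-100, blocked in 5% BSA/PBS, stained overnight at 4 °C with anti-β-tubulin (1:200) then fluorescent secondary antibody; nuclei counterstained with DAPI; microtubule organization and nuclear morphology examined by fluorescence microscopy.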

[13] = Cell cycle arrest in human NB-1 cells assessed as G2/M phase accumulation at 1 uM after 72 hrs by propidium iodide staining based flow cytometry (reference value: 15.8%); conditions: nb1, 72 h
[14] = Antiproliferative activity against human SK-N-AS cells after 72 hrs by XTT assay; type: functional, cell-based
How it was run: (§1)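 Cells plated at 1500–2000 per well by doubling time, treated after 24 h with a concentration series in six triplicate wells, and incubated 72 h without a medium change. XTT reagent was then added for 4 h at 37 °C and absorbance read at 490 nm. IC50 is the concentration halving absorbance versus untreated cells. Experiments run in triplicate.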

HeLa [15] = assay: Induction of apoptosis in human HeLa cells assessed as live cells at 5 uM after 48 hrs by Annexin-V FITC/propidium iodide staining based flow cytometry (reference value: 91.1%); type: functional
[16] = Cell cycle arrest in human NB-1 cells assessed as G1 phase accumulation at 1 uM after 24 hrs by propidium iodide staining based flow cytometry (reference value: 75%); conditions: nb1, 24 h
[17] = Cell cycle arrest in human MCF7 cells assessed as S phase accumulation at 1 uM after 144 hrs by propidium iodide staining based flow cytometry (reference value: 17.8%); type: functional
[18] = Cell cycle arrest in human NB1 hTERT cells assessed as S phase accumulation at 1 uM after 48 hrs by propidium iodide staining based flow cytometry (reference value: 10.3%); type: functional
A549 = assay: Induction of apoptosis in human A549 cells assessed as late apoptotic cells at 5 uM after 72 hrs by Annexin-V FITC/propidium iodide staining based flow cytometry (reference value: 5.2%); type: functional
[19] = Antiproliferative activity against human IBR3G cells after 72 hrs by XTT assay; type: cell-based; how it was run: as §1
[20] = Antiproliferative activity against human IBR3-G SV40 cells after 72 hrs by XTT assay; type: functional, cell-based; conditions: IBR3-G SV40, 72 h; how it was run: as §1
[21] = Cell cycle arrest in human SK-N-AS cells assessed as S phase accumulation at 1 uM after 24 hrs by propidium iodide staining based flow cytometry (reference value: 21.3 +/- 1.14%); type: functional
[22] = Antiproliferative activity against human NCI-H1299 cells after 72 hrs by XTT assay; type: functional, cell-based; conditions: NCI-H1299, 72 h; how it was run: as §1
[23] = Cell cycle arrest in human HeLa cells assessed as G2/M phase accumulation at 1 uM after 8 hrs by propidium iodide staining based flow cytometry (reference value: 18.1%); type: functional
[24] = Antiproliferative activity against human MCF7 cells after 72 hrs by XTT assay; type: functional, cell-based; conditions: MCF7, 72 h; how it was run: as §1
HeLa [25] = assay: Antiproliferative activity against human HeLa cells at 2 uM after 72 hrs by XTT assay; type: functional, cell-based

With Cc1[nH]c2c(c1-c1nnc(-c3ccccc3)o1)Cc1ccccc1-2 the Activity [1] was 15.7 to 30.1%, the Activity [2] was 13.8% and the Activity [3] was 59.5 to 78.1%. For the same compound, the Activity [4] was 72%, the Activity [5] was 11.6% and the Activity [6] was 42.9%. It also gave an Activity [7] of 15.6%, an Activity [8] of 11.4% and an Activity [9] of 3.8%. It also gave an Activity [10] of 8.3%, an Activity [11] of 41.1% and an Activity [12] of 65.9%. For the same compound, the Activity (SH-SY5Y) was “Active”, the Activity [13] was 18.1% and the IC50 [14] was 0.19 µM. For the same compound, the Activity (HeLa [15]) was 6%, the Activity [16] was 73% and the Activity [17] was 5.6%. The Activity [18] was 10.9%, the Activity (A549) was 41.7% and the IC50 [19] was 0.77 µM. For the same compound, the IC50 [20] was 0.21 µM, the Activity [21] was 9.9% and the IC50 [22] was 0.12 µM. The Activity [23] was 45.3%, the IC50 [24] was 1.7 µM and the Activity (HeLa [25]) was “Active”.
